# Rows were chosen to be rich in hits. Some 4.7% of all compounds tested hit in one or more screens of this group.
# MPTP block: inhibitors of mitochondrial permeability transition pore | 360,000 compounds, 1.4% hits | isolated mouse mitochondria, Ca2+ swelling absorbance, 30 min | AID 602449 | inhibition, % at 10 µM;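 active = inhibition of 50% or more, scaled per plate between neutral and stimulator controls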;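 note: 0% = DMSO wells given calcium and 100% = 1 mM EGTA wells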
# MT1-MMP act inh: blocks activation of human MT1-MMP. 360,000 compounds, 0.061% hits. HT1080 RFP-PRO-GFP cells, GFP/RFP ratio fluorescence, overnight; percent of plate control window, DMSO zero. AID 651647. GFP/RFP ratio change, % at 20 µM. P50281;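 active = GFP/RFP ratio change of at least 30% with cell ATP level not reduced by more than half and red fluorescence within 50% of control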
#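 Test system: HT1080 cells expressing an RFP-PRO-GFP fluorescent reporter construct / Compound dosing: single-point 20 µM compound, 1% DMSO / Schedule: cells overnight before dosing, compound overnight, 37 °C, 5% CO2 / Evaluation: GFP/RFP fluorescence ratio / Control set: DMSO and RFP-L50D-GFP cell wells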
# ADAM10 inh: inhibits human ADAM10; O14672; recombinant ADAM10, EDANS/DABCYL FRET peptide cleavage, 3 h; inhibition, % at 7 µM; 370,000 compounds, 0.62% hits;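 active = inhibition above a per-campaign cutoff equal to the mean of compounds falling between control-based bounds plus 3 SD, cut at about 20% in these data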;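 note: 0% = DMSO wells while the 100% control is not disclosed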
# Target sequence (O14672 214-748 limits assumed): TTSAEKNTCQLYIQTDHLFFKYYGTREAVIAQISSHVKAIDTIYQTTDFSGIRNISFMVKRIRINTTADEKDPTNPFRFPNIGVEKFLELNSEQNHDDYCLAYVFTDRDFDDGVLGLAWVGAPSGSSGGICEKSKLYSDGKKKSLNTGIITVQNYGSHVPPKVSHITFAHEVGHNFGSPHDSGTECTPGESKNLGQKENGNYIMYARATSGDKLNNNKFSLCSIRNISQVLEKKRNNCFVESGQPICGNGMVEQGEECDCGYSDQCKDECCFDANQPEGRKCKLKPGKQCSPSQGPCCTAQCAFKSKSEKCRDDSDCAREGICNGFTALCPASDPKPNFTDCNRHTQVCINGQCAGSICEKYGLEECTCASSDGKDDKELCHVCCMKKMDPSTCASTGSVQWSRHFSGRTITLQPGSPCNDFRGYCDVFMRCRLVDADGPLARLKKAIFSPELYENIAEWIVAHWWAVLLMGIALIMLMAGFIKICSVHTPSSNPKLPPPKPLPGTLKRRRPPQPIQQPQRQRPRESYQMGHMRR
# GRIN3A LBD mod: modulators (binders) of human NR3A ligand-binding domain | 340,000 compounds, 2.5% hits | NR3A LBD differential scanning fluorimetry, Tm shift; 0% = protein alone, 100% = glycine-bound protein | Tm shift relative to glycine control, % at 25 µM | AID 1259313;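 active = melting temperature shift of at least 10% of the positive control shift, at one fixed dose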
# SKN-1 inh: blocks SKN-1 activity in C. elegans | AID 624304 | 360,000 compounds, 0.49% hits | inhibition, % at 21.8 µM | C. elegans VP596 Pgst-4::GFP/RFP ratio, acrylamide-induced, 24 h;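 active = interference check ratio from 0.5 to 1.5 plus GFP to RFP signal ratio inhibition reaching or exceeding a fixed threshold, cut at about 30% in these data, passing the limit was not always enough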
# ADAM17 inh: inhibitors of human ADAM17; AID 720648; inhibition, % at 6.95 µM; P78536; recombinant ADAM17, EDANS/DABCYL FRET peptide cleavage; 370,000 compounds, 0.83% hits;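 active = inhibition above the mean of compounds lying between control limits plus 3 SD, set per campaign, cut at about 8.5% in these data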;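 note: 0% = DMSO-only wells as the low control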
# Rh123 counter: membrane potential counter-screen of mitochondrial pore inhibitors; shares compounds with MPTP block; isolated mitochondria, Rhodamine 123 fluorescence; inhibition, % at 10 µM; 5,000 compounds, 78% hits; in the data active = inhibition above about 22%;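 note: 0% = DMSO vehicle and 100% = positive control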
# MPTP swell DR: MPTP inhibition, dose response swelling confirmation; AID 651561; 780 compounds, 58% hits; isolated mitochondria swelling, absorbance; IC50, µM; shares compounds with MPTP block; in the data active = IC50 below about 20 µM
# MPTP cs DR: counter-screen for mitochondrial permeability transition pore inhibitors, dose response; IC50, µM; isolated mitochondria counterscreen, fluorescence read-out; 780 compounds, 49% hits; shares compounds with MPTP block; in the data active = IC50 below about 80 µM
# Active calls of the source: *; i = inactive; . = no result given.
SMILES,MPTP block,MT1-MMP act inh,ADAM10 inh,GRIN3A LBD mod,SKN-1 inh,ADAM17 inh,Rh123 counter,others
Cc1ccc(OCc2cc(C(=O)NC3CCCCC3)no2)cn1,4,-2,0,0,3,2,.,
CCCCC(=O)Nc1ccc(NC(=S)NC(=O)CCCCl)cc1OC,1,-1,4,-2,14,2,.,
COc1ccc(S(=O)(=O)Nc2cccc3c2O[C@H](CN(C)Cc2ccc(Cl)c(Cl)c2)[C@@H](C)CN([C@H](C)CO)C3=O)cc1,0,11,20,-8,16,7,.,
C=CCC1(O)CC(c2ccco2)NC(c2ccco2)C1CCC (configuration not stated),1,-11,-2,3,-9,-5,.,
N#CC(c1cccc(Cl)c1)c1ccc2c(C(F)(F)F)cc(C(F)(F)F)nc2n1 (configuration not stated),114*,-10,1,-1,2,-3,90*,
Cc1ccc(NC(=O)c2cc3cccc([N+](=O)[O-])c3[nH]2)cc1,64*,3,2,33*,2,3,61*,
O=C(OCc1nnc(-c2ccc(Cl)cc2)o1)c1ccncc1,1,-1,-11,-3,-18,-4,.,
Cc1csc(NC(=O)Nc2ccc(Cl)cc2)n1,74*,5,7,21*,3,-3,69*,
O=C(O)c1ccccc1C(=O)Nc1cc(-c2ccccc2)[nH]n1,0,1,-5,0,8,-5,.,
CC1(C)O[C@@H]2[C@H](O1)[C@@H](O)C[C@H]2n1cnc2c(Cl)ncnc21,.,.,-1,.,.,1,.,
Cc1ccc(C(C)C)c(OCC(=O)Nc2ccc3c(c2)nc(CCN2CCCCC2)n3C)c1,73*,-3,-51,1,9,-19,-20,MPTP swell DR=6.1*;MPTP cs DR=75*
Cc1ccc(CNCc2ccco2)cc1,0,0,-7,0,6,-6,.,
CN1CCN(/N=C/c2ccc(-c3ccccc3)cc2)CC1,70*,-3,0,-1,79*,-1,-11,
O=S(=O)(c1ccc(F)c(F)c1F)N1CCN(c2ncnc3sccc23)CC1,68*,1,1,-6,6,-1,87*,
CCc1ccccc1N1CSC2=C(C#N)C(c3cc(OC)c(OC)cc3OC)CC(=O)N2C1 (configuration not stated),3,-3,8,-4,-1,0,.,
COc1ccc(/C=C/C(=O)NC(=S)Nc2ccc(N3CCN(C(C)=O)CC3)cc2)cc1,14,2,-1,3,3,-1,.,
CC(N=c1ccccn1C(=O)Nc1cccc(C(F)(F)F)c1)c1ccco1 (configuration not stated),90*,-2,0,-1,-4,2,84*,
O=C(CSc1nnc(CNC(=O)c2ccccc2F)o1)c1ccc(Cl)cc1,69*,0,6,1,3,-3,13,MPTP swell DR=i;MPTP cs DR=26*
O=C(NCc1ccncc1)C(=O)NCC1OCCCN1S(=O)(=O)c1cc(F)ccc1F (configuration not stated),0,-2,-1,10,0,-1,.,
Cc1ccc(S(=O)(=O)N(C)C)cc1NC(=S)NC(C)CCCC(C)C (configuration not stated),96*,-3,4,-4,8,0,92*,
C=CC[C@H](CC(=O)N[C@H](CO)Cc1ccccc1)C(=O)N[C@H](COC(=O)[C@@H](CC=C)Cc1ccc(F)cc1)Cc1c[nH]c2ccccc12,2,-3,.,-1,-2,.,.,
COCCn1c(SCC(=O)Nc2cccc(OC)c2)nnc1-c1ccc(Cl)cc1,0,4,13,-1,-7,4,.,
O=C(CCC(=O)Nc1ccc(F)cc1)N/N=C/c1ccc(O)cc1O,1,3,-87,-11,-8,-28,.,
Cc1nc2ccccn2c1C(=O)NNS(=O)(=O)c1ccc(C(C)(C)C)cc1,76*,-3,-13,-4,17,-4,72*,
C=CCNCCOc1ccc(C(C)(C)c2ccccc2)cc1,78*,19,0,-1,0,-2,-12,MPTP swell DR=15*;MPTP cs DR=>80
SMILES,MPTP block,MT1-MMP act inh,ADAM10 inh,GRIN3A LBD mod,SKN-1 inh,ADAM17 inh,Rh123 counter,others
CCOC(=O)C(=O)/C(=C\N(C)C)c1onc(-c2ccccc2Cl)c1C(=O)OC,2,-2,-7,-1,4,0,.,
CCCCCn1c(N)c(-c2nc3ccccc3s2)c2c([N+](=O)[O-])nn(C)c(=O)c21,104*,3,.,8,4,.,-1,MPTP swell DR=i;MPTP cs DR=<2.5*
c1csc(C2Nc3ccccc3-c3nc4ccccc4n32)c1 (configuration not stated),52*,-4,i,24*,3,i,75*,
Cc1c(NC(=O)Nc2ccc(Cl)c(Cl)c2)sc(=S)n1C,51*,10,1,22*,-1,1,64*,
Cc1cccc(/C=N\NC(=O)c2ccc(Cl)cc2)c1O,74*,-7,-4,10*,-1,-3,80*,
Cc1ccc(S(=O)(=O)Nc2nc3ccccc3nc2Nc2cccc(S(=O)(=O)N3CCCC3)c2)cc1,82*,-38,-11,10,0,-5,41*,
Cc1ccc(S(=O)(=O)/N=C2/NC(=O)/C(=C/c3ccc(Br)o3)S2)cc1,53*,-4,8,-13,15,5,68*,
Cc1cc(C(=O)Nn2c(C3CCCCC3)nc3ccccc3c2=O)ccc1[N+](=O)[O-],53*,-1,-6,3,0,-1,77*,
CCOC(=O)c1cc(-c2ccc(N)cc2)sc1N,3,7,9,-1,6,4,.,
COc1cccc(N(C)C(=O)[C@@H](C2CC2)[C@@H](O)c2ccc(C(C)=O)cc2)c1,.,.,-2,.,.,-5,.,
O=C(CSc1ncnc2c1nnn2Cc1ccccc1)NC1CCCC1,-2,1,-8,0,-5,-7,.,
O=S(=O)(c1cccs1)N1CCN(CC(O)COc2cc(Cl)ccc2Cl)CC1 (configuration not stated),87*,-10,8,-16,7,3,91*,
O=C1NC(=O)/C(=C\c2cn(CC(=O)N3CCOCC3)c3ccccc23)S1,-3,6,-2,0,5,-1,.,
COc1ccc(-c2nn(-c3ccccc3)cc2/C=C(\C#N)C(N)=O)cc1[N+](=O)[O-],0,5,3,-6,-8,2,.,
Cc1ccc(Oc2ccc(S(=O)(=O)NCC(C)(C)N3CCOCC3)cc2)cc1,3,2,0,-2,-1,1,.,
O=[N+]([O-])c1cc(C(F)(F)F)ccc1NCCCCNS(=O)(=O)c1ccc(Cl)cc1,86*,2,6,9,3,3,90*,

# High-throughput results: PubChem, several laboratories
